Source: article PMC4382465 (The Journal of antibiotics, 2014)
Values after ≈ are worked out from the molar mass of the structure shown. Like-named read-outs stand apart in the source and are kept apart here.

Tests used:
DNA gyrase = DNA gyrase (Escherichia coli, UniProt P0AES4+P0AES6); assay: DNA topoisomerase II - DNA supercoiling assay; format: biochemical
M. smegmatis ATCC607 = assay: MIC, broth dilution; format: cell-based, Mycobacterium smegmatis; settings: M. smegmatis ATCC607, broth dilution method
[1] = target: M. smegmatis RNA polymerase (Mycolicibacterium smegmatis, UniProt A0QS66+P60281); assay: RNA polymerase assay; format: biochemical
Chain of M. smegmatis RNA polymerase (P60281 whole entry, other chains not shown): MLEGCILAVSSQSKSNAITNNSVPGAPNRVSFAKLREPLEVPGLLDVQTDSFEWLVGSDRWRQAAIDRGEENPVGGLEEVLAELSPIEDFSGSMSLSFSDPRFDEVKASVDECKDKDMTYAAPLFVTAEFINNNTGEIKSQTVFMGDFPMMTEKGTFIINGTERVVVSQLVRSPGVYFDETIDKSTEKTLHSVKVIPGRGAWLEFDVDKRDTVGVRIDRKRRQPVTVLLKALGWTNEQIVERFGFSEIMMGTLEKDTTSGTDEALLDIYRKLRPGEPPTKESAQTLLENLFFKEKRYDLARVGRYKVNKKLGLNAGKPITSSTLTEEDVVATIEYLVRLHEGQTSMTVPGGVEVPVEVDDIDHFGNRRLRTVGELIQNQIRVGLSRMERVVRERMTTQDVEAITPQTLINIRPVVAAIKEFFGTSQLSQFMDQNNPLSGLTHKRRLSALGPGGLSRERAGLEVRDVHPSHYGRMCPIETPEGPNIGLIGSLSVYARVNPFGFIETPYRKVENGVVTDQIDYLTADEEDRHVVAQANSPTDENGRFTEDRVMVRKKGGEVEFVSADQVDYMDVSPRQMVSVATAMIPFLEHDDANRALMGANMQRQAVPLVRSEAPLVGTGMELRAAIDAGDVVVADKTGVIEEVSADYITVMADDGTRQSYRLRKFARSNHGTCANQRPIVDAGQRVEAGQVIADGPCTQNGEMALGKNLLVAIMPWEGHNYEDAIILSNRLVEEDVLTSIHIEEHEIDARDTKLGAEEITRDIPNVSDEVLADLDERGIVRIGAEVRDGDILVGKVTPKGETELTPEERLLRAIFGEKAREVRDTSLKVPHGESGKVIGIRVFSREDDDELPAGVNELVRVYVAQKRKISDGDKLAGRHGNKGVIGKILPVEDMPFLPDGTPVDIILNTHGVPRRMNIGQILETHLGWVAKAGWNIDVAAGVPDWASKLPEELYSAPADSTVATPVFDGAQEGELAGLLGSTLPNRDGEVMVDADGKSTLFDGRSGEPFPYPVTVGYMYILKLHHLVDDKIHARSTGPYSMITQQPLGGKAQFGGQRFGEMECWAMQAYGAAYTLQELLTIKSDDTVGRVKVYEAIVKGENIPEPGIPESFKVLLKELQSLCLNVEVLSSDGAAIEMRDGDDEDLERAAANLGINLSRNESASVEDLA
Chain of M. smegmatis RNA polymerase (A0QSL8 whole entry partner, other chains not shown): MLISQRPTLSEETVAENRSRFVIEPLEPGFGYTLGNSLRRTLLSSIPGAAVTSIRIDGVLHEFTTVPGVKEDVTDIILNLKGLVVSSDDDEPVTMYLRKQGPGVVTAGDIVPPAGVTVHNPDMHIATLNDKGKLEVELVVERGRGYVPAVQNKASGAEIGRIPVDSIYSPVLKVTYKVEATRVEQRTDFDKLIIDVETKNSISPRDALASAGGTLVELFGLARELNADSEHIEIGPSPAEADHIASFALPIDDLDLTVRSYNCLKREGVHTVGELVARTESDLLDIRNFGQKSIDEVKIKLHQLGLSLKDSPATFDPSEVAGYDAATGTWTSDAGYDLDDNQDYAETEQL
Chain of M. smegmatis RNA polymerase (A0QWT1 whole entry partner, other chains not shown): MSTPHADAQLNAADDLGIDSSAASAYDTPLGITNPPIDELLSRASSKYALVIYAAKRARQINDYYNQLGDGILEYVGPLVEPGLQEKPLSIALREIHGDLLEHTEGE

S. aureus RNA polymerase = S. aureus RNA polymerase (Staphylococcus aureus, UniProt P47768+Q2G0N5); assay: RNA polymerase assay; format: biochemical
M. tuberculosis H37Rv = assay: MIC, microplate alamar blue assay; format: cell-based; settings: Mycobacterium tuberculosis
[2] = target: T1, Mtb serine/threonine kinase PKnA (Mycobacterium tuberculosis, UniProt P9WI83); assay: Ser/Thr protein kinase assay; format: biochemical, M. tuberculosis
T1 sequence (P9WI83 1-431): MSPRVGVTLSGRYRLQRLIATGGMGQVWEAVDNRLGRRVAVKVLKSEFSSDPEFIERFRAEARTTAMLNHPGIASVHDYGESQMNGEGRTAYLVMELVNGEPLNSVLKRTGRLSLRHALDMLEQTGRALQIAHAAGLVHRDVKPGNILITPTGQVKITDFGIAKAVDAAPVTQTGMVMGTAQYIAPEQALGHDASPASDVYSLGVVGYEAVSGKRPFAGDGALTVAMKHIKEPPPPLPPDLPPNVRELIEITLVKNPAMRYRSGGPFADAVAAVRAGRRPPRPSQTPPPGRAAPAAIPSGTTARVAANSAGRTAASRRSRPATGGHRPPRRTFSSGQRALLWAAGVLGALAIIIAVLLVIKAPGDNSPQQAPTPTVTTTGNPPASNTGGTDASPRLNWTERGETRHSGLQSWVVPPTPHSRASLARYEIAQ

Cytotoxicity assay = format: cell-based; settings: monkey, Vero monkey kidney cells (ATCC CCL-81)
Procedure, shortened: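 Vero kidney cells grown in 96-well plates in ATCC-formulated Eagle's Minimum Essential Medium and exposed to test compound. Each plate includes reference drugs of known toxicity as controls. Cytopathic effect is read by MTT assay after incubation, and IC50 is reported.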

[3] = system: HepG2 human hepatoblastoma cells; assay: Cytotoxicity assay; format: cell-based; settings: HepG2, read-out: IC50 μg/mL HepG2 cells
[4] = system: electron transport systems; assay: Inhibition of electron transport systems; format: cell-based
E. coli ATCC 25019 = assay: MIC, broth dilution; format: cell-based; settings: Escherichia coli, ATCC25019
P. aeruginosa ATCC 27853 = assay: MIC, broth dilution; format: cell-based; settings: Pseudomonas aeruginosa, ATCC27853
[5] = target: bacterial RNA polymerases; assay: RNA polymerase assays, enzyme not given; format: biochemical; settings: read-out: IC50, bacterial RNA polymerases; abstract
MurX = target: T2, MurX (Mycobacterium tuberculosis, UniProt P9WMW7); assay: MurX enzyme inhibitory assay; format: biochemical, M. tuberculosis
T2 sequence (P9WMW7 1-359): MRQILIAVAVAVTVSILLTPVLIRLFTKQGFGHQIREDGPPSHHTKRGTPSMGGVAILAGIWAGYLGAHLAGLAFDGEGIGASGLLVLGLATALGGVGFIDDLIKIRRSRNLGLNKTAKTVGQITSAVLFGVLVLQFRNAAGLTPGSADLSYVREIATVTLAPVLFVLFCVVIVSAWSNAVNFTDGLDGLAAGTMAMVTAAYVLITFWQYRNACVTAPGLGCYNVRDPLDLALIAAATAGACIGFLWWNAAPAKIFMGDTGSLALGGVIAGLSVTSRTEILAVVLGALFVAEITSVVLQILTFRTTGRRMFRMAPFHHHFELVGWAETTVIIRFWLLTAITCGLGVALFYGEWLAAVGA

[6] = target: Mtb serine/threonine kinase PknB (Mycobacterium tuberculosis, UniProt P9WI81); assay: Ser/Thr protein kinase assay; format: biochemical, M. tuberculosis
menaquinone biosynthesis = format: biochemical
[7] = system: non-replicating M. tuberculosis H37Rv (pFCA-luxAB); assay: microbe, parasite or virus in culture; format: cell-based; settings: Mycobacterium tuberculosis, read-out: MIC μg/mL (LORA)
E. faecium ATCC 349 = assay: MIC, broth dilution; format: cell-based; settings: Enterococcus faecium, ATCC349
M. tuberculosis = format: cell-based, Mycobacterium tuberculosis; settings: for time to kill Mtb completely (100%): 2× MIC: capuramycin 24.0 μg/mL; for time to kill Mtb completely (100%) / time to kill 50% of Mtb: UT-01320 3.0 μg/mL; for time to kill 50% of Mtb: 2× MIC: rifampicin 0.4, INH 1.0 (so in the source)
E. coli RNA polymerase = E. coli RNA polymerase (Escherichia coli, UniProt P0A8T7+P0A8V2); assay: RNA polymerase assay; format: biochemical
Chain of E. coli RNA polymerase (P0A8V2 whole entry): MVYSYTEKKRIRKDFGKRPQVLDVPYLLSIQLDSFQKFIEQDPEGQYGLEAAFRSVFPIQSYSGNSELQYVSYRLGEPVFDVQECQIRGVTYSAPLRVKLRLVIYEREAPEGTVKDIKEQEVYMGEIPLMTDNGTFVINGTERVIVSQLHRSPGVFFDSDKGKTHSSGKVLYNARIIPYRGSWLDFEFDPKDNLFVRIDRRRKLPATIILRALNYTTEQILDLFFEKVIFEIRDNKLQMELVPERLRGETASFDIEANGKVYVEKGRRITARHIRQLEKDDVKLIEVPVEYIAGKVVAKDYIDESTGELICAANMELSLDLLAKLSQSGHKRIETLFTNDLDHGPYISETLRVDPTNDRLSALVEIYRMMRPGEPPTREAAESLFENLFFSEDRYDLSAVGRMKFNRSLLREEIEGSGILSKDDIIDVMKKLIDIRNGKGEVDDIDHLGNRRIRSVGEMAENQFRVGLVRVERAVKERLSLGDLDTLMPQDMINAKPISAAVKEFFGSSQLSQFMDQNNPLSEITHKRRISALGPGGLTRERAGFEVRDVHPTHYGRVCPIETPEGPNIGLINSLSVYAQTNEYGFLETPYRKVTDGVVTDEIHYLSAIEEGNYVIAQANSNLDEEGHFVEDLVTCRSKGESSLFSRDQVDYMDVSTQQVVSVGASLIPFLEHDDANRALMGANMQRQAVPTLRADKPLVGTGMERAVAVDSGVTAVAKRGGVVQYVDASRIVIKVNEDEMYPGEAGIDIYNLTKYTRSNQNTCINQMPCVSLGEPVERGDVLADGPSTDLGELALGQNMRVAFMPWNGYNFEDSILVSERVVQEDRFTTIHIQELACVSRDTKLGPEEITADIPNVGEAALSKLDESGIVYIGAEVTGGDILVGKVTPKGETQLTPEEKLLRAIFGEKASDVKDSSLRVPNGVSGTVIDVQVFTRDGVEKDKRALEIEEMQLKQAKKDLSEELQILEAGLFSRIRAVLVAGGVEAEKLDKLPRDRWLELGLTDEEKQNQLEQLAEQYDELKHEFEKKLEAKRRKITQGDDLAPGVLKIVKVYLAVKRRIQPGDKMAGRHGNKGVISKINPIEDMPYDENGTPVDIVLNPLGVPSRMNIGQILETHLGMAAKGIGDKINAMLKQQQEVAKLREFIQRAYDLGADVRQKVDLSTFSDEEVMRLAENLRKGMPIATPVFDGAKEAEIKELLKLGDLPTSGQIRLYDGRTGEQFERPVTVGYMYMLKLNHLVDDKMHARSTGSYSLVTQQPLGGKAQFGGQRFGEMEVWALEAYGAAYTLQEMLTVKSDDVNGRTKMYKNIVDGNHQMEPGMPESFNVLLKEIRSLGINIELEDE
Chain of E. coli RNA polymerase (P0A8T7 whole entry): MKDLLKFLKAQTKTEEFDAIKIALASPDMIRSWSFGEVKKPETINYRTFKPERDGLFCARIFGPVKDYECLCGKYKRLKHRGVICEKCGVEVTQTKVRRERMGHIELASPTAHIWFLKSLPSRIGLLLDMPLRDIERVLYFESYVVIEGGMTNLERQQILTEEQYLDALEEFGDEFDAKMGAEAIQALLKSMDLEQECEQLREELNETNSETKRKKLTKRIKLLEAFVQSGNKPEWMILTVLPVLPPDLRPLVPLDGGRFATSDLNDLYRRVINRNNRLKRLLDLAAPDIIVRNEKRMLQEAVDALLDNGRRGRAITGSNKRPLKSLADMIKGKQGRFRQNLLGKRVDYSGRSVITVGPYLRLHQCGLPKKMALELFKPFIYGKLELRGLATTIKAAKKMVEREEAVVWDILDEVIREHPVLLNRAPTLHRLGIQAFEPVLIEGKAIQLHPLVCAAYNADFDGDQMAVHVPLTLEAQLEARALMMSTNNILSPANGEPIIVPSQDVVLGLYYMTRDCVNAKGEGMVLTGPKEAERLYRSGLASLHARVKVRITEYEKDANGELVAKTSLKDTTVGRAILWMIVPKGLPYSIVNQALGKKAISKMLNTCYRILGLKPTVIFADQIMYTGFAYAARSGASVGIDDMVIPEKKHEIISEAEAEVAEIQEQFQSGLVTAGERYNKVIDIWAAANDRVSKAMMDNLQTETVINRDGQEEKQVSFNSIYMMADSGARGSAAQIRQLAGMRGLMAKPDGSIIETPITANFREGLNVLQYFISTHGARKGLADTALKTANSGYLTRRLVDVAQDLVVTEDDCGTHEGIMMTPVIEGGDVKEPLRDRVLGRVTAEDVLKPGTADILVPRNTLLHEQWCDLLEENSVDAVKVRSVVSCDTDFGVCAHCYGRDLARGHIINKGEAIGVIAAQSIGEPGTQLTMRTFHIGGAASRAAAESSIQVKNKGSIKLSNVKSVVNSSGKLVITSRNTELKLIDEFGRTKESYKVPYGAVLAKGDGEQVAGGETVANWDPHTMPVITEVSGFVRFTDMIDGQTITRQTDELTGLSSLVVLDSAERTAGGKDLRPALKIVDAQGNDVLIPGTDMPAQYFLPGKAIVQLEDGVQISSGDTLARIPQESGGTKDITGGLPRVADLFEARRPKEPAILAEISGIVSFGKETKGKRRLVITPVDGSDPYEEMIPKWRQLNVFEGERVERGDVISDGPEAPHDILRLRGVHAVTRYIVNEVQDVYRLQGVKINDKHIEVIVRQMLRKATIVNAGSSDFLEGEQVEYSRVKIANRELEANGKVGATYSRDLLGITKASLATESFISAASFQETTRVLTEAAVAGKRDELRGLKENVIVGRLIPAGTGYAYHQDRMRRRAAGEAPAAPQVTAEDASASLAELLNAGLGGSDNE
Chain of E. coli RNA polymerase (P0A7Z4 whole entry partner): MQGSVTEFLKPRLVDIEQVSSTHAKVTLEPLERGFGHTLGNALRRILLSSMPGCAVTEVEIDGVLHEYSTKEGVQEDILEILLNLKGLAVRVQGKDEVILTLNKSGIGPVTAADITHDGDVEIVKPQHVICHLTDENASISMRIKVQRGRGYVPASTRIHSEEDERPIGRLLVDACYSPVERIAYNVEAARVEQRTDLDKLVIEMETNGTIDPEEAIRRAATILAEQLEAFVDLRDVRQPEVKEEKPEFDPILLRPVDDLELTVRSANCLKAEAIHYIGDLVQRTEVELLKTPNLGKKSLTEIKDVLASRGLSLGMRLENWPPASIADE
Chain of E. coli RNA polymerase (P0A800 whole entry partner): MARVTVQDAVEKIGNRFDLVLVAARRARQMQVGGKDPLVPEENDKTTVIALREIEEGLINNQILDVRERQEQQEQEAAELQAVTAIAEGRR

Mtb = assay: Micro dilution broth checkerboard; format: cell-based, Mycobacterium tuberculosis

| SMILES | MIC (M. tuberculosis H37Rv) [µg/mL] | IC50 [3] [µg/mL] | IC50 (MurX) [nM] | MIC [7] [µg/mL] | time to kill Mtb completely (100%) (M. tuberculosis) [days] | time to kill 50% of Mtb (M. tuberculosis) | IC50 (E. coli RNA polymerase) [nM] | MIC (M. tuberculosis H37Rv; read-out: MIC μg/mL (MABA)) [µg/mL] | further results |
| --- | --- | --- | --- | --- | --- | --- | --- | --- | --- |
| COC1C(C(OC2OC(C(=O)NC3CCCCNC3=O)=CC(O)C2O)C(N)=O)OC(n2ccc(=O)[nH]c2=O)C1OC (stereo not drawn) [UT-01320 (3), 6-{Carbamoyl-[5-(2,4-dioxo-3,4-dihydro-2H-pyrimidin-1-yl)-3,4-dimethoxy-tetrahydro-furan-2-yl]-methoxy}-4,5-dihydroxy-5,6-dihydro-4H-pyran-2-carboxylic acid (2-oxo-azepan-3-yl)-amide] | 1.5 (≈ 2.57 µM) | > 400 | > 100000 | 2.58 (≈ 4.42 µM) | ≤ 5 | ≤ 3 days | 100 to 150 | – | inhibition of DNA gyrase (DNA gyrase): did not inhibit; MIC (M. smegmatis ATCC607): >200 µg/mL; IC50 [1]: 100 to 150 nM; IC50 (S. aureus RNA polymerase): 100 to 150 nM; inhibition of Mtb serine/threonine kinase PKnA [2]: did not inhibit; IC50 (Cytotoxicity assay): > 400 µg/mL; inhibition of electron transport systems [4]: did not inhibit; MIC (E. coli ATCC 25019): > 200 µg/mL; MIC (P. aeruginosa ATCC 27853): > 200 µg/mL; IC50 [5]: 100 to 150 nM; MurX enzyme inhibitory activity (MurX): did not interfere with MurX; MurX enzyme inhibitory activity (MurX; listed as 3): did not exhibit MurX enzyme inhibitory activity even at high concentrations; inhibition of Mtb serine/threonine kinase PknB [6]: did not inhibit; inhibition of menaquinone biosynthesis (menaquinone biosynthesis): did not inhibit; MIC (E. faecium ATCC 349): > 200 µg/mL; time to kill 100% of Mtb (M. tuberculosis; 4× MIC: UT-01320 6.0 μg/mL): ≤ 3 days |
| COC1C(O)C(n2ccc(=O)[nH]c2=O)OC1C(OC1OC(C(=O)Nc2ccc(F)c(F)c2)=CC(O)C1O)C(N)=O (stereo not drawn) [SQ 641 (2), 6-{Carbamoyl-[5-(2,4-dioxo-3,4-dihydro-2H-pyrimidin-1-yl)-4-hydroxy-3-methoxy-tetrahydro-furan-2-yl]-methoxy}-4,5-dihydroxy-5,6-dihydro-4H-pyran-2-carboxylic acid (3,4-difluoro-phenyl)-amide] | – | > 400 | 98 | > 100 | – | – | – | – | MIC (μg/mL) CA and CB (concentration in combination) (Mtb; pair SQ 641 0.10 + UT-01320 0.08): 0.10 µg/mL; MIC (μg/mL) CA and CB (concentration in combination) (Mtb; pair SQ 641 0.10 + UT-01320 0.16): 0.10 µg/mL; MIC (μg/mL) CA and CB (concentration in combination) (Mtb; pair SQ 641 0.10 + UT-01320 0.32): 0.10 µg/mL; MIC (μg/mL) CA and CB (concentration in combination) (Mtb; pair SQ 641 0.10 + UT-01320 0.645): 0.10 µg/mL; MIC (μg/mL) CA and CB (concentration in combination) (Mtb; pair SQ 641 0.10 + UT-01320 1.29): 0.10 µg/mL |
| COC1C(O)C(n2ccc(=O)[nH]c2=O)OC1C(OC1OC(C(=O)NC2CCCCNC2=O)=CC(O)C1O)C(N)=O (stereo not drawn) [Capuramycin (1), 6-{Carbamoyl-[5-(2,4-dioxo-3,4-dihydro-2H-pyrimidin-1-yl)-4-hydroxy-3-methoxy-tetrahydro-furan-2-yl]-methoxy}-4,5-dihydroxy-5,6-dihydro-4H-pyran-2-carboxylic acid (2-oxo-azepan-3-yl)-amide] | – | > 400 | 127 | > 100 | 2 | – | – | – | log10 CFU/mL reduction (M. tuberculosis; in 1 day, 24.0 μg/mL (2× MIC)): ≥ 3.0 log10 CFU/mL |
| CC[C@@H](CO)NCCN[C@@H](CC)CO [Ethambutol (EMB), Ethambutol] | – | > 400 | – | > 100 | – | – | – | 0.78 (≈ 3.82 µM) | – |
| NNC(=O)c1ccncc1 [Isoniazid (INH), Isoniazid] | 0.04 to 0.1 (≈ 0.292 to 0.729 µM) | > 400 | – | > 100 | – | – | – | 0.04 to 0.1 (≈ 0.292 to 0.729 µM) | – |
| CO[C@H]1/C=C/O[C@@]2(C)Oc3c(C)c(O)c4c(O)c(c(/C=N/N5CCN(C)CC5)c(O)c4c3C2=O)NC(=O)/C(C)=C\C=C\[C@H](C)[C@H](O)[C@@H](C)[C@@H](O)[C@@H](C)[C@H](OC(C)=O)[C@@H]1C [Rifampicin (RFP), Rifampicin] | 0.2 (≈ 0.243 µM) | > 400 | – | – | – | over 7 days | 120 | 0.2 (≈ 0.243 µM) | – |
